According to ChEMBL document CHEMBL1811767, “Quinoxalin-2(1H)-one derivatives as inhibitors against hepatitis C virus” (J Med Chem, 2011):

How the values were obtained:
[1] = Selectivity index, ratio of IC50 for human Huh7ET cells to EC50 for Hepatitis C virus; assay type: toxicity, cell-based, Huh-7; conditions: read-out: Ratio IC50/EC50
Outline: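 SI taken as IC50 (CytoTox-1 viability, Huh 7 ET replicon cells, 72 h) divided by EC50 (replicon luciferase, same cells and exposure); each from four-replicate averages.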

Hepatitis C virus = test: Antiviral activity against Hepatitis C virus infected in human Huh7ET cells assessed as inhibition of dicistronic viral RNA replication after 72 hrs by luciferase reporter gene assay; assay type: functional, organism-based, Hepacivirus hominis; conditions: Huh-7, 72 h
Outline: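 HCV replicon Huh 7 ET cells seeded 5000/well in DMEM without G418 overnight; compounds dissolved in DMSO, diluted in DMEM, dose-response. After 72 h, replicon-derived luciferase read by Steady-Glo. Mean of four replicates; EC50 = concentration inhibiting HCV RNA replication by 50%.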

[2] = Cytotoxicity against human Huh7ET cells by CytoTox-one cell proliferation assay; assay type: cell-based; conditions: Huh-7
Outline: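 Parallel plate of replicon Huh 7 ET cells (5000/well, DMEM without G418), compounds from DMSO stocks diluted in DMEM, 72 h. Viability by tetrazolium-based CytoTox-1 proliferation assay. Mean of four replicates; IC50 = concentration decreasing cell viability by 50%.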

Structure (SMILES)	selectivity ratio [1]	EC50 (Hepatitis C virus) [µM]	IC50 [2] [µM]
CN(c1cc2ncc(=O)[nH]c2cc1Nc1nc(C(F)(F)F)cs1)C1CCCCC1	4.6	8.12	37.4
CCN(CC)c1cc2ncc(=O)[nH]c2cc1Nc1nc(-c2ccccc2)cs1	17.9	1.27	22.8
CN(c1cc2ncc(=O)[nH]c2cc1NC(=S)NC(=O)/C=C/c1ccccc1)C1CCCCC1	1.6	6.77	11
CN(c1cc2ncc(=O)[nH]c2cc1NC(=S)Nc1ccccc1)C1CCCCC1	< 2.8	> 20	49.6
CN(c1cc2nc(Cc3ccccc3)c(=O)[nH]c2cc1Nc1nc(-c2ccccc2)cs1)C1CCCCC1	< 2.1	> 20	42
CN(c1cc2ncc(=O)[nH]c2cc1NC(=N)NCc1cccc(C(F)(F)F)c1)C1CCCCC1	< 2.7	> 20	54
CN(c1cc2ncc(=O)[nH]c2cc1NC(=S)Nc1cccc(C(F)(F)F)c1)C1CCCCC1	< 3.9	> 20	78.4
CN(c1cc2c(cc1Nc1nc(-c3ccccc3)cs1)NC(=O)CS2)C1CCCCC1	< 0.69	> 20	13.8
CN(c1cc2ncc(=O)[nH]c2cc1NC(=S)NC(=O)c1ccco1)C1CCCCC1	9.6	1.8	17.3
CN(c1cc2ncc(=O)[nH]c2cc1NC(=O)Nc1cccc2ccccc12)C1CCCCC1	0.5	9.84	5.33
CN(c1cc2ncc(=O)[nH]c2cc1NC(=S)NC(=O)c1ccc(F)cc1)C1CCCCC1	3.8	2.97	11.4
CN(c1cc2c(cc1Nc1nc(-c3ccccc3)cs1)NC(=O)CO2)C1CCCCC1	1.1	15.4	17.5
O=c1cnc2cc(N3CCOCC3)c(Nc3nc(-c4ccccc4)cs3)cc2[nH]1	11.2	5.19	58.3
CN(c1cc2ncc(=O)[nH]c2cc1NC(=S)NC(=O)c1cccc(C(F)(F)F)c1)C1CCCCC1	7.5	4.08	31.5
CN(c1cc2ncc(=O)[nH]c2cc1Nc1nc(-c2ccc(Cl)cc2)cs1)C1CCCCC1	3.1	5.39	16.7
CN(c1cc2ncc(=O)[nH]c2cc1NC(=S)Nc1cccc2ccccc12)C1CCCCC1	< 2.2	> 20	43.6
CN(c1cc2ncc(=O)[nH]c2cc1Nc1nc(-c2ccc(-c3ccccc3)cc2)cs1)C1CCCCC1	< 4.1	> 20	82
CN(c1cc2ncc(=O)[nH]c2cc1Nc1nc(-c2ccco2)cs1)C1CCCCC1	1	12.2	11.9
CN(c1cc2ncc(=O)[nH]c2cc1Nc1nc(-c2cccnc2)cs1)C1CCCCC1	2.09	5.49	11.5
CN(c1cc2ncc(=O)[nH]c2cc1N1C(=O)CN(c2cccc3ccccc23)C1=S)C1CCCCC1	0.85	13.1	11.2
CN(c1cc2ncc(=O)[nH]c2cc1Nc1nc(-c2ccc3c(c2)OCO3)cs1)C1CCCCC1	< 3.1	> 20	61.2
CN1CCN(c2cc3ncc(=O)[nH]c3cc2Nc2nc(-c3ccccc3)cs2)CC1	2.2	4.59	10.2
CN(c1cc2ncc(=O)[nH]c2cc1NC(=S)Nc1ccc(F)cc1)C1CCCCC1	< 3.2	> 20	64.3
